In ChEMBL document CHEMBL4257579, “Analogs of penfluridol as chemotherapeutic agents with reduced central nervous system activity” (Bioorg Med Chem Lett, 2018):
pIC50, pKi: −log10 of the molar value.

Tests used:
D(3) dopamine receptor = D(3) dopamine receptor (Homo sapiens, UniProt P35462); experiment: Displacement of [3H]N-methylspiperone from human dopamine D3 receptor expressed in HEK293T cells by radioligand binding assay relative to control; type: cell-based; set-up: concentration or dose not given beside the values; conditions: concentration not given here
[1] = biological target: T1, Sodium-dependent dopamine transporter (Homo sapiens, UniProt Q01959); experiment: Displacement of [3H]WIN35428 from human DAT expressed in HEK cells by radioligand binding assay; type: cell-based
[2] = test system: Lewis lung carcinoma cell line; experiment: Cytotoxicity against mouse LLC cells harboring […] assessed as reduction in cell viability after 72 hrs by MTT assay; type: functional, cell-based
Summary of the method: (§1)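 Cells exposed to compounds; viability read at 24, 48 and 72 h. Every experiment run in triplicate.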

[3] = biological target: T2, 5-hydroxytryptamine receptor 2A (Homo sapiens, UniProt P28223); experiment: Displacement of [3H]Ketanserin from 5-HT2A receptor (unknown origin) by radioligand binding assay relative to control; set-up: concentration or dose not given beside the values; conditions: concentration not given here
[4] = biological target: T1, Sodium-dependent dopamine transporter; experiment: Displacement of [3H]WIN35428 from human DAT expressed in HEK cells by radioligand binding assay relative to control; type: cell-based
[5] = biological target: T3, 5-hydroxytryptamine receptor 6 (Homo sapiens, UniProt P50406); experiment: Displacement of [3H]LSD from human 5-HT6 receptor expressed in HEK cells by radioligand binding assay relative to control; type: cell-based; set-up: concentration or dose not given beside the values; conditions: concentration not given here
[6] = biological target: T4, 5-hydroxytryptamine receptor 2B (Homo sapiens, UniProt P41595); experiment: Displacement of [3H]LSD from human 5-HT2B receptor expressed in HEK cells by radioligand binding assay; type: cell-based; conditions: for pKi: read-out: Ki
[7] = biological target: T5, Kappa-type opioid receptor (Homo sapiens, UniProt P41145); experiment: Displacement of [3H]U69593 from KOR (unknown origin) expressed in HEK cells by radioligand binding assay; type: cell-based
[8] = biological target: T5, Kappa-type opioid receptor; experiment: Displacement of [3H]U69593 from KOR (unknown origin) expressed in HEK cells by radioligand binding assay relative to control; type: cell-based; set-up: concentration or dose not given beside the values; conditions: concentration not given here
D(1A) dopamine receptor = D(1A) dopamine receptor (Homo sapiens, UniProt P21728); experiment: Displacement of [3H]SCH23390 from human dopamine D1 receptor expressed in HEK293T cells by radioligand binding assay relative to control; type: cell-based; set-up: concentration or dose not given beside the values; conditions: concentration not given here
D(1B) dopamine receptor [9] = biological target: T6, D(1B) dopamine receptor (Homo sapiens, UniProt P21918); experiment: Displacement of [3H]SCH23390 from human dopamine D5 receptor expressed in HEK293T cells by radioligand binding assay; type: cell-based
D(2) dopamine receptor [10] = biological target: T7, D(2) dopamine receptor (Homo sapiens, UniProt P14416); experiment: Displacement of [3H]N-methylspiperone from human dopamine D2 receptor expressed in stable fibroblast cells by radioligand binding assay relative to control; type: cell-based; set-up: concentration or dose not given beside the values; conditions: concentration not given here
[11] = biological target: T2, 5-hydroxytryptamine receptor 2A; experiment: Displacement of [3H]Ketanserin from 5-HT2A receptor (unknown origin) by radioligand binding assay
[12] = biological target: T3, 5-hydroxytryptamine receptor 6; experiment: Displacement of [3H]LSD from human 5-HT6 receptor expressed in HEK cells by radioligand binding assay; type: cell-based
NIH3T3 [13] = experiment: Cytotoxicity against mouse NIH/3T3 cells assessed as reduction in cell viability after 24 hrs by MTT assay; type: cell-based; conditions: NIH3T3, 24 h; summary of the method: as §1
D(4) dopamine receptor = biological target: T8, D(4) dopamine receptor (Homo sapiens, UniProt P21917); experiment: Displacement of [3H]N-methylspiperone from human dopamine D4 receptor by radioligand binding assay
T8 sequence (P21917 whole entry): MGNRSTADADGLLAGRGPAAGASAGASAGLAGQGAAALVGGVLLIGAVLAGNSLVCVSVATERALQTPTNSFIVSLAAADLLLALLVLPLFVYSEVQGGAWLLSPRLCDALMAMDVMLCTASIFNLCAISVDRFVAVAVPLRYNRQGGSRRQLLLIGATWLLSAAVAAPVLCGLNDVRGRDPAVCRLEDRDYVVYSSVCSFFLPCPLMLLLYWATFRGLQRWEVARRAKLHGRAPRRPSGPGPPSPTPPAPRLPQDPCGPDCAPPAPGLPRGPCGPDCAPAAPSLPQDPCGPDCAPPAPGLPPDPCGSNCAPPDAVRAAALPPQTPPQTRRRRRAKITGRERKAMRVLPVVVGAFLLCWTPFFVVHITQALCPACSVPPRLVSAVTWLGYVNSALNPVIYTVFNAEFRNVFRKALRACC

[14] = biological target: T4, 5-hydroxytryptamine receptor 2B; experiment: Displacement of [3H]LSD from human 5-HT2B receptor expressed in HEK cells by radioligand binding assay relative to control; type: cell-based; set-up: concentration or dose not given beside the values; conditions: concentration not given here
Mu-type opioid receptor = Mu-type opioid receptor (Homo sapiens, UniProt P35372); experiment: Displacement of [3H]DAMGO from human MOR expressed in HEK cells by radioligand binding assay relative to control; type: cell-based; set-up: concentration or dose not given beside the values; conditions: concentration not given here
[15] = biological target: Delta-type opioid receptor (Homo sapiens, UniProt P41143); experiment: Displacement of [3H]DADLE from human DOR expressed in HEK cells by radioligand binding assay; type: cell-based; conditions: for pKi: read-out: Ki
[16] = biological target: 5-hydroxytryptamine receptor 5A (Homo sapiens, UniProt P47898); experiment: Displacement of [3H]LSD from human 5-HT5A receptor expressed in Flp-In CHO cells by radioligand binding assay relative to control; type: cell-based; set-up: concentration or dose not given beside the values; conditions: concentration not given here
D(2) dopamine receptor [17] = biological target: T7, D(2) dopamine receptor; experiment: Displacement of [3H]N-methylspiperone from human dopamine D2 receptor expressed in stable fibroblast cells by radioligand binding assay; type: cell-based
D(1B) dopamine receptor [18] = biological target: T6, D(1B) dopamine receptor; experiment: Displacement of [3H]SCH23390 from human dopamine D5 receptor expressed in HEK293T cells by radioligand binding assay relative to control; type: cell-based; set-up: concentration or dose not given beside the values; conditions: concentration not given here
MDA-MB-231 = experiment: Cytotoxicity against human MDA-MB-231 cells assessed as reduction in cell viability after 72 hrs by MTT assay; type: functional, cell-based; conditions: MDA-MB-231, 72 h; summary of the method: as §1
[19] = biological target: Sodium-dependent noradrenaline transporter (Homo sapiens, UniProt P23975); experiment: Displacement of [3H]Nisoxetine from human NET expressed in HEK cells by radioligand binding assay relative to control; type: cell-based
NIH3T3 [20] = experiment: Cytotoxicity against mouse NIH/3T3 cells assessed as reduction in cell viability after 48 hrs by MTT assay; type: cell-based; conditions: NIH3T3, 48 h; summary of the method: as §1
[21] = biological target: Sodium-dependent serotonin transporter (Homo sapiens, UniProt P31645); experiment: Displacement of [3H]Citalopram from human SERT expressed in HEK cells by radioligand binding assay; type: cell-based
[22] = Drug distribution in C57BL/6J mouse adipose tissue at 5 mg/kg, ip treated daily for 7 consecutive days measured after 24 hrs post last dose by LC/MS/MS analysis; type: ADME, organism-based; conditions: in vivo
Summary of the method: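 Female C57BL6 mice dosed 5 mg/kg i.p. once daily for seven consecutive days; sacrificed 24 h after last injection, organs stored at −80 °C. Plasma, brain, lungs and adipose tissue analysed by LC-MS/MS for drug concentration (nM); n = 5.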

Mus musculus [23] = experiment: Toxicity in C57BL/6J mouse assessed as decrease in blood urea nitrogen level at 5 mg/kg, ip treated daily for 7 consecutive days measured after 24 hrs post last dose […]; conditions: in vivo
Mus musculus [24] = experiment: Toxicity in C57BL/6J mouse assessed as reduction in alkaline phosphatase level at 5 mg/kg, ip treated daily for 7 consecutive days measured after 24 hrs post last dose […]; type: organism-based; conditions: in vivo
Summary of the method: (§2)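 Female C57BL6 mice given 5 mg/kg i.p. daily for 7 days; blood taken at sacrifice 24 h after last dose for clinical chemistry panel: electrolytes, minerals, total protein, albumin, globulin, A/G ratio, BUN, ALT, AST, GLDH, cholestasis markers, ALP, bilirubin, amylase, creatine kinase.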

Mus musculus [25] = experiment: Toxicity in C57BL/6J mouse assessed as increase in glutamate dehydrogenase level at 5 mg/kg, ip treated daily for 7 consecutive days measured after 24 hrs post last dose […]; type: organism-based; conditions: in vivo; summary of the method: as §2

T3 sequence (P50406 whole entry): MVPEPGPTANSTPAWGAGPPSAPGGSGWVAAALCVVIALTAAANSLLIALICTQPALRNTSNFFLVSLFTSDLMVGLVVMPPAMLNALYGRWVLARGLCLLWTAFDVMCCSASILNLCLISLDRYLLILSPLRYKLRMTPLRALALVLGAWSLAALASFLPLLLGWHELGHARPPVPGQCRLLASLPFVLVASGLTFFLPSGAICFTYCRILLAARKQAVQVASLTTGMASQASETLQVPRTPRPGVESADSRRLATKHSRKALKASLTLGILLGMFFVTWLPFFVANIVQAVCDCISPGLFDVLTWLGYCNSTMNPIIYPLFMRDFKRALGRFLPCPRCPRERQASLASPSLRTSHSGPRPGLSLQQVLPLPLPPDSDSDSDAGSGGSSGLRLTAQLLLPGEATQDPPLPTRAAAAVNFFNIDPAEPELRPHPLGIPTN
T4 sequence (P41595 whole entry): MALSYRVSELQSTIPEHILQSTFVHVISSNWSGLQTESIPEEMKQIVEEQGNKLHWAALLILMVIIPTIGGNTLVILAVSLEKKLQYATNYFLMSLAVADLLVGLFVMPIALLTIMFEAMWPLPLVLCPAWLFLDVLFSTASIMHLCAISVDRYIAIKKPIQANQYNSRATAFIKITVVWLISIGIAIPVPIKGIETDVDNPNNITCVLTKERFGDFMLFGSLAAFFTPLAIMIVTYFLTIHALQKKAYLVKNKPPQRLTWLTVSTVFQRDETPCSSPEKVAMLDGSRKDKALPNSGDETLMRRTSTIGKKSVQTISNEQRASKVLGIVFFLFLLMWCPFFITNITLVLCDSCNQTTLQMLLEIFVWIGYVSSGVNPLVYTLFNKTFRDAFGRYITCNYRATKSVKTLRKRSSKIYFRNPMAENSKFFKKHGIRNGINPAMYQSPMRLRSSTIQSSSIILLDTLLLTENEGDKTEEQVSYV
5-hydroxytryptamine receptor 5A, sequence (P47898 whole entry): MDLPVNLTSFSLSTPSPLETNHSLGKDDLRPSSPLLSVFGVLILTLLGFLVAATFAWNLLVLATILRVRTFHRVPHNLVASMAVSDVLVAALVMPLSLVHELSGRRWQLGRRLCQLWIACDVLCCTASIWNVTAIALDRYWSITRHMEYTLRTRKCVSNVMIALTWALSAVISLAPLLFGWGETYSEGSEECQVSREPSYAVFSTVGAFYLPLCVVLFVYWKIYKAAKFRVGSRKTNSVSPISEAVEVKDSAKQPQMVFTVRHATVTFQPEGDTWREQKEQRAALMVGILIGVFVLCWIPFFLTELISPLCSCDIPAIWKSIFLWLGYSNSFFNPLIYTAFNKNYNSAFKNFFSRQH
Mu-type opioid receptor, sequence (P35372 whole entry): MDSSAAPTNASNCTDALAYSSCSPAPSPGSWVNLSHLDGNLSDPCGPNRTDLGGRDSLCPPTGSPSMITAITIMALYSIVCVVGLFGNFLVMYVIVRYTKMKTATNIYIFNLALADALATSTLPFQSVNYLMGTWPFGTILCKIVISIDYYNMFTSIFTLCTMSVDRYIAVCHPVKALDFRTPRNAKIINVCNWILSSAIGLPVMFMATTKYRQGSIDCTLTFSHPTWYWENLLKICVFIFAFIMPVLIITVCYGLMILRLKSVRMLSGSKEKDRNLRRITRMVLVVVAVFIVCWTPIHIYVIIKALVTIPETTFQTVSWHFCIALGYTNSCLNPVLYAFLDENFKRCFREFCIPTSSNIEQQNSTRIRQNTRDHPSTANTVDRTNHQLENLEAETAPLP
D(3) dopamine receptor, sequence (P35462 whole entry): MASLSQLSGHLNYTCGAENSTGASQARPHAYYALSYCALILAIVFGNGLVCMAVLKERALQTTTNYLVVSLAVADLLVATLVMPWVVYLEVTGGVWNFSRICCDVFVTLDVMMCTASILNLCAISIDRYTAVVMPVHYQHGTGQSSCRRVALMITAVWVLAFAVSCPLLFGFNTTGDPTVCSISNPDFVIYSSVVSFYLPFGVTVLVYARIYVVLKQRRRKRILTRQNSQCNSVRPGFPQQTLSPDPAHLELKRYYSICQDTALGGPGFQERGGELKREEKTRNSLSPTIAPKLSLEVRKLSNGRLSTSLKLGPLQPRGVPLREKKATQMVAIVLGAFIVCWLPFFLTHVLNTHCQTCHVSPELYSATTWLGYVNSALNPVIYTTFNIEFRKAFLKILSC
T7 sequence (P14416 whole entry): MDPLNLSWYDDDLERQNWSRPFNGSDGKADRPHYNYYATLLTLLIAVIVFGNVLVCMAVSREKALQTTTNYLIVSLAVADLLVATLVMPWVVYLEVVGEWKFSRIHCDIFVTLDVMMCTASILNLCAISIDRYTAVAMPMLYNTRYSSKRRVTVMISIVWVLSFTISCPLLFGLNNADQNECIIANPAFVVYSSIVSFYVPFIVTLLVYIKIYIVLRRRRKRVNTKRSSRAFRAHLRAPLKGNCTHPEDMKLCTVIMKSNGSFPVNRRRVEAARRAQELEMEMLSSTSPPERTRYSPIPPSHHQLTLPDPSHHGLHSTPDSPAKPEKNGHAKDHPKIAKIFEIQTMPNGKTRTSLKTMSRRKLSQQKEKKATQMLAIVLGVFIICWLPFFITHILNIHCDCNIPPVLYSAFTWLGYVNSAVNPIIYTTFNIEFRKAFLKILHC
T6 sequence (P21918 whole entry): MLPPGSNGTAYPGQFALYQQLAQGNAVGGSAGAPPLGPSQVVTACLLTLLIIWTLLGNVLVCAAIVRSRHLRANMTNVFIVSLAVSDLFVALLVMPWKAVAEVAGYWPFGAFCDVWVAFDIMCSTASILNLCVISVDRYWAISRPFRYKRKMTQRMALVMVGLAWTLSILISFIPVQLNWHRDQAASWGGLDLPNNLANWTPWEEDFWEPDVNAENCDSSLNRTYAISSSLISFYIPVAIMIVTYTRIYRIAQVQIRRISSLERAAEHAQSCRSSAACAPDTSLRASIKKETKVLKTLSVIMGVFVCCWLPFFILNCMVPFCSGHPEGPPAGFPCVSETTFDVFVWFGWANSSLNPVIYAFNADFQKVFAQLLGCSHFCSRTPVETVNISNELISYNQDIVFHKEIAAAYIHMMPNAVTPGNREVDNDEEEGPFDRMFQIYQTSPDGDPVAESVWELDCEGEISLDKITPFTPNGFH
T5 sequence (P41145 whole entry): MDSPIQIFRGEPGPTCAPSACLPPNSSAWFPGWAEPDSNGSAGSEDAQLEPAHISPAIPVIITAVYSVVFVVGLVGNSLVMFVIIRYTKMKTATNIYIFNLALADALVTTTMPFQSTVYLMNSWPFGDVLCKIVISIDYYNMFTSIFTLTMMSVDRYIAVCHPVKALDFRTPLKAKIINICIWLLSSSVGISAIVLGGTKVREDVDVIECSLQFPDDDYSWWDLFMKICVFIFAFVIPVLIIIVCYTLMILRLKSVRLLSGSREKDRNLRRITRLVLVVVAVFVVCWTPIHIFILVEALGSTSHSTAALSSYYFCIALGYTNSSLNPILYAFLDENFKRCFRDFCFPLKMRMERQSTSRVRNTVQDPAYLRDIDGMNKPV
Delta-type opioid receptor, sequence (P41143 whole entry): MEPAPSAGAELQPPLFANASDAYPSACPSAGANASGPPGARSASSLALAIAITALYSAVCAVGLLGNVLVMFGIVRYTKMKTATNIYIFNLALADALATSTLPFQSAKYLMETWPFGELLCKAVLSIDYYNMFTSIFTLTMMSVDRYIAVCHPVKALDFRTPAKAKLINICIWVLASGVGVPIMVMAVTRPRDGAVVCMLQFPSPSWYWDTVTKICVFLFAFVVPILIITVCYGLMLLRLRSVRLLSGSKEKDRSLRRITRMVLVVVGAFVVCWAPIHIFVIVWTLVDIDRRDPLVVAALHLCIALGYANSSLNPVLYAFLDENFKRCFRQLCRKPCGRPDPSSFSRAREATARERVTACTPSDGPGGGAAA
T1 sequence (Q01959 whole entry): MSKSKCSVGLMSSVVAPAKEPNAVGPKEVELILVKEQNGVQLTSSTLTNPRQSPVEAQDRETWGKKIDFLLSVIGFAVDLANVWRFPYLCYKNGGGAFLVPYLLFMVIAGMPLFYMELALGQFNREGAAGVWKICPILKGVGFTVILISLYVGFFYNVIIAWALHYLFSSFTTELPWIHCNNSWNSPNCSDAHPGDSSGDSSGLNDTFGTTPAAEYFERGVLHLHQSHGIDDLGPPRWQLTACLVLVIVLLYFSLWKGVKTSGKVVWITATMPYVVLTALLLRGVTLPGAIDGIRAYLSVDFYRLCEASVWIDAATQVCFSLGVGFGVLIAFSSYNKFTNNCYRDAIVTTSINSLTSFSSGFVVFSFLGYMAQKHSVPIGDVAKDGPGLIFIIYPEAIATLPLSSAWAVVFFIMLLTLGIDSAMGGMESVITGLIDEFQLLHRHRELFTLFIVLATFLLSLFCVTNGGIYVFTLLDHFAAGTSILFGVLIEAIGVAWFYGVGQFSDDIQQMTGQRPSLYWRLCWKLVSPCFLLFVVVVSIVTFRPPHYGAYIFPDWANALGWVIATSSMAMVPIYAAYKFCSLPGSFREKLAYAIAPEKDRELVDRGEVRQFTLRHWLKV
T2 sequence (P28223 whole entry): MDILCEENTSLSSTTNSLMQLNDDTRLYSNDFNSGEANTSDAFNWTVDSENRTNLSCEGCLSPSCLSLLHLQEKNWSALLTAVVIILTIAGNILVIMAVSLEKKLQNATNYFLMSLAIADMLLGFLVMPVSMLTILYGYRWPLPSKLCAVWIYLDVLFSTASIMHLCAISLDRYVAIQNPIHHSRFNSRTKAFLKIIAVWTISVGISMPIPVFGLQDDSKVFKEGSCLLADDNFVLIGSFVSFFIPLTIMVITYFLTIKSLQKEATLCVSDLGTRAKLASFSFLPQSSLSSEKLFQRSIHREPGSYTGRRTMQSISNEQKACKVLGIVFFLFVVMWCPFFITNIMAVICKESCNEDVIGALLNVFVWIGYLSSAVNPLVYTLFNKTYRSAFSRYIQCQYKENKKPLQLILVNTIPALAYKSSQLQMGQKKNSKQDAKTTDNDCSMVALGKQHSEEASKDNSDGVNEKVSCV

SMILES | inhibition (D(3) dopamine receptor) [%] | pKi [1] | pIC50 [2] | inhibition [3] [%] | inhibition (INH) [4] [%] | inhibition [5] [%] | pKi [6] | pKi [7] | inhibition [8] [%] | inhibition (D(1A) dopamine receptor) [%] | inhibition (D(2) dopamine receptor [10]) [%] | pKi [11] | pIC50 (NIH3T3 [13]) | pKi (D(4) dopamine receptor) | inhibition [14] [%] | inhibition (Mu-type opioid receptor) [%] | inhibition [16] [%] | pKi (D(2) dopamine receptor [17]) | pIC50 (MDA-MB-231) | pIC50 (NIH3T3 [20]) | other results
OC1(c2ccc(Cl)c(C(F)(F)F)c2)CCN(CCCN(c2ccc(F)cc2)c2ccc(F)cc2)CC1 | 94.4 | 5.92 | 5.39 | 94.6 | 83.4 | 86.4 | 6.75 | 6.18 | 69.8 | 96.8 | 66.4 | 6.79 | 5.17 | 7.60 | 95.5 | 97.4 | 67.7 | 6.83 | 5.46 | 5.25 | pKi (D(1B) dopamine receptor [9]): 6.36; pKi [12]: 5.77; pKi [15]: 5.81; inhibition (D(1B) dopamine receptor [18]): 100%; inhibition (INH) [19]: 97.4%; pKi [21]: 6.04
COc1ccc(N(CCCCN2CCC(O)(c3ccc(Cl)c(C(F)(F)F)c3)CC2)c2ccc(OC)cc2)cc1 | 65.1 | 6.21 | 5.21 to 5.57 | 94.1 | 91.3 | 50 | 6.14 | 5.00 | 65.8 | 56.6 | 60 | 6.05 | 5.06 | 6.34 | 77.5 | 76.8 | 50 | 6.38 | 5.15 to 5.27 | 4.96 | Drug uptake [22]: Active; pKi (D(1B) dopamine receptor [9]): 6.21; Activity (Mus musculus [23]): Non-Toxic; pKi [12]: 5.85; Activity (Mus musculus [24]): Non-Toxic; pKi [15]: 5.00; inhibition (D(1B) dopamine receptor [18]): 83.5%; inhibition (INH) [19]: 86.4%; Activity (Mus musculus [25]): Non-Toxic; pKi [21]: 5.88
OC1(c2ccc(Cl)c(C(F)(F)F)c2)CCN(CCCC=C(c2ccc(F)cc2)c2ccc(F)cc2)CC1 | 87.1 |  | 4.95 | 91.5 |  | 54.4 | 5.66 | 5.99 | 80.9 |  | 87.3 | 5.96 | 4.43 | 5.78 | 91.8 | 90.6 | 21.4 | 6.50 | 5.02 | 4.83 | 
OC1(c2ccc(Cl)c(C(F)(F)F)c2)CCN(CCCCCc2ccc(F)cc2)CC1 | 77.8 |  | 5.01 to 5.09 | 68.5 |  | 24.7 |  | 5.77 | 78.3 |  | 81.8 | 6.05 | 4.88 | 6.88 |  | 86.2 | 16.4 | 6.34 | 5.01 | 4.93 | Ki [6]: Not Active; Ki [15]: Not Active
